# MPTP block – permeability transition pore inhibition | hit rate 1.4% among 360,000 | inhibition, % at 10 µM | isolated mouse mitochondria, Ca2+ swelling absorbance, 30 min;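 active = inhibition of 50% or more, scaled per plate between neutral and stimulator controls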;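 also: 0% = DMSO wells given calcium and 100% = 1 mM EGTA wells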
# Apaf1 inhib – blocks human Apaf-1 apoptosome activity; O14727; reconstituted apoptosome caspase-3 activity, DEVD-Rh110 fluorescence; inhibition, % at 20 µM; hit rate 0.71% among 330,000; active = inhibition of at least 40% at 20 µM;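 also: plate controls were DMSO wells for no effect and DEVD-CHO caspase inhibitor wells for full effect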
# Target sequence (O14727 whole entry, looked up): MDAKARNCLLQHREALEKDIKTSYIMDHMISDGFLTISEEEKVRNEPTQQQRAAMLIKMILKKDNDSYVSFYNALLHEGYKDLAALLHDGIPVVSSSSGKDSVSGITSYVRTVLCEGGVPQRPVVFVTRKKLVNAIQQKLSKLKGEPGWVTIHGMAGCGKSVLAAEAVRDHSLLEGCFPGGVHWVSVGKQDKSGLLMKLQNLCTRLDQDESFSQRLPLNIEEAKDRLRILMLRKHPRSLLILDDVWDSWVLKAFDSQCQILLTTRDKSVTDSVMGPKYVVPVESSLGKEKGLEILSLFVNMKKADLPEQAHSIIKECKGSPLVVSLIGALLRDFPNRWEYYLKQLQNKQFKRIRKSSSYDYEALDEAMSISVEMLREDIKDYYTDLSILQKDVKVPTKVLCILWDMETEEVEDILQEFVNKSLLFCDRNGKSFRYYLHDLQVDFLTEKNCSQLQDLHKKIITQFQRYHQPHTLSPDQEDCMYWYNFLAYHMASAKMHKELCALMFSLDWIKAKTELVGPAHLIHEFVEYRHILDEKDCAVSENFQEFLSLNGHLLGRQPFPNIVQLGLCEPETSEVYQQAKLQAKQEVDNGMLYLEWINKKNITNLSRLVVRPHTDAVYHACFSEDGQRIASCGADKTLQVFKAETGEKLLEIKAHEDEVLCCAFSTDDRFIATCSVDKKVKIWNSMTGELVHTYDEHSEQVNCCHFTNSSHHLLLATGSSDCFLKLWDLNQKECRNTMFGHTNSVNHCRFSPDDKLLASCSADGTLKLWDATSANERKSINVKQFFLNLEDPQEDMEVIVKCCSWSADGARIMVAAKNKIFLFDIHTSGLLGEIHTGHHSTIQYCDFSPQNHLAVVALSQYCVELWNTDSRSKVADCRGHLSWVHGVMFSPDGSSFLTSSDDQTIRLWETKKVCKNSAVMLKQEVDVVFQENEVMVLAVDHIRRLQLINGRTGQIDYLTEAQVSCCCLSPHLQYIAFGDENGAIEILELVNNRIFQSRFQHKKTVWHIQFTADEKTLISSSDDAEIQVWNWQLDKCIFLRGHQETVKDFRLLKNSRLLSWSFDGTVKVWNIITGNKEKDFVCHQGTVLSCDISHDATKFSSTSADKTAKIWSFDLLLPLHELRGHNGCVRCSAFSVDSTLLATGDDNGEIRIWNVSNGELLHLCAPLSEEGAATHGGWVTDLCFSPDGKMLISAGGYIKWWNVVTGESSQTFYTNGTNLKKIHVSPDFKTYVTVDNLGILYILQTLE
#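 System: reconstituted apoptosome with Apaf-1, cytochrome c, caspase-9, procaspase-3, dATP; Signal: Rh110 fluorescence intensity; Schedule: 30 min compound preincubation, 50 min activation, room temperature; Reagent: cytochrome c trigger plus (Z-DEVD)2-Rh110 caspase-3 substrate.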
# UBC13 inh – human UBC13 polyubiquitination inhibition; UBC13 polyubiquitin chain formation, TR-FRET; inhibition, % at 20 µM; hit rate 0.47% among 330,000; AID 485273; in the data active = inhibition above about 45%, passing the limit was not always enough; inconclusive = no clear call, values can overlap the other calls
# MIN6 prolif – inducers of beta-cell replication in MIN6 cells; hit rate 0.29% among 330,000; proliferation, % at 10 µM; MIN6 cells proliferation, ATPlite luminescence, 48 h; cells starved in 0.2% serum; 100% = growth in 10% serum;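 active = compounds whose signal lies at least 3.5 SD above the mean of all wells on their plate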;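 also: 0% = DMSO-treated cells in low-serum medium and 100% = 10% serum control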
# hiPSC survival – hiPSC single-cell survival enhancement | hit rate 0.044% among 360,000 | AID 602274 | ATPlite luminescence; 100% = ROCK inhibitor wells, 0% = DMSO | survival enhancement, % at 20 µM; in the data active = survival enhancement above about 18%;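 also: cells exposed to compounds for 16 hours before the ATP read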
# Exocytosis inh – lytic granule exocytosis inhibition | inhibition, % at 10 µM | hit rate 0.66% among 360,000 | TALL-104 LAMP-1 surface exposure, flow cytometry; cells stimulated with thapsigargin and PMA;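 active = inhibition above about 55%, limit read from the data; inconclusive = no clear call, values can overlap the other calls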
# Casp3 UBC13 ctr – counter-screen for UBC13 inhibitors: human caspase-3 inhibition. shares compounds with UBC13 inh. Recombinant caspase-3, Caspase-Glo 3/7 luminescence, 60 min. inhibition, % at 20 µM. hit rate 4% among 1,400;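 active = mean inhibition across replicates above about 26%, limit read from the data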;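 also: plate controls were DMSO with caspase-3 for no effect and DMSO wells lacking enzyme for full effect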
# UBC13 confirm – human UBC13 polyubiquitin inhibition, confirmed | shares compounds with UBC13 inh | UBC13 polyubiquitination, TR-FRET, biochemical | inhibition, % at 10 µM | hit rate 68% among 1,400 | AID 488859; in the data active = inhibition above about 45%; inconclusive = no clear call, values can overlap the other calls
# * = called active by the depositor; ? = inconclusive; nt = no result shown. Sampled rows, rich in hits. Any-hit rate of the full collection: about 3%.
SMILES,MPTP block,Apaf1 inhib,UBC13 inh,MIN6 prolif,hiPSC survival,Exocytosis inh,Casp3 UBC13 ctr,UBC13 confirm
CCC(C)N(C(=O)COc1ccccc1C#N)C1CCS(=O)(=O)C1 (configuration not stated),-3.4,-7.5,-3.2,7.2,-0.5,1.7,nt,nt
CCN(CC)CCNc1ncnc2c1sc1nc(N3CCOCC3)c3c(c12)CCCC3,2.5,-2.4,69.4*,-5.8,-0.8,17.7,-1.9,84.3*
COc1ccc(OC)c2sc(N(CCCN(C)C)C(=O)c3ccc(S(=O)(=O)N4CCc5ccccc5C4)cc3)nc12,nt,54.7*,100.5*,-7.5,nt,nt,-2.1,118.0*
NC(=O)c1nsc(C(=O)N(c2ccc(Cl)cc2)C(C(=O)NCC2CCCO2)c2cccs2)c1N (configuration not stated),-0.4,23.8,45.5*,0.6,2.2,-3.7,2.6,49.5*
CCc1cccc2c(C(=O)C(NC(C)CC)c3ccccc3)c[nH]c12 (configuration not stated),-0.3,4.9,79.2*,-3.1,0.3,10.7,0.7,101.3*
CCN(CC)CCn1c2ccccc2c2nc3ccccc3nc21,-0.6,14.4,-45.6,1.1,0.6,1.0,nt,nt
O=C(CN1C(=O)COc2ccccc21)NCCCN1CCN(c2ccccc2F)CC1,0.5,10.0,-3.5,-0.2,-0.2,-2.5,nt,nt
COCOCCn1cc(CN2CCS(=O)(=O)N(Cc3ccc(-c4ccc(F)cc4)cc3)C(CC(C)C)C2=O)nn1 (configuration not stated),-0.3,nt,nt,nt,4.4,3.5,nt,nt
CC1(C(=O)O)CCC(C(=O)NNC(=O)c2ccccc2Cl)C1(C)C (configuration not stated),1.4,-14.4,7.4,-2.1,-0.6,-1.7,nt,nt
COc1ccc(C2c3ccc4ccccc4c3Oc3ncn(CCCN(C)C)c(=N)c32)cc1 (configuration not stated),-3.9,16.9,60.9*,-4.9,0.0,1.2,-4.4,48.1*
O=C(NCCCN1CCCCC1)C1CCN(c2ncnc3c2nc2n3CCCCC2)CC1,-2.2,4.4,72.8*,-0.6,-0.4,-1.8,-0.8,86.2*
Cn1c(SCC(=O)NCC2CCCO2)ncc(C(=O)Nc2ccc(F)cc2)c1=O (configuration not stated),5.8,0.2,58.8*,-2.8,1.6,-0.8,96.0*,60.3*
CCCCCCCCC(=O)N1CCN(c2cc3c(cc2F)c(=O)c(C(=O)O)cn3CC)CC1,-1.9,10.6,45.9*,-3.2,-0.3,-12.2,1.4,15.9
Nc1cccc2c1C(=O)N(CCOc1ccc(F)cc1)C2=O,-0.6,8.8,29.5,-0.1,0.0,-8.0,nt,nt
Cc1ccc(NC(=O)CN2C(=O)NC(Cc3c[nH]c4ccccc34)C2=O)cc1 (configuration not stated),0.4,20.8,-9.7,-4.4,-0.2,-0.2,nt,nt
CCCn1c(SC(C)C(=O)NCC2CCCO2)nc2sc(CC)cc2c1=O (configuration not stated),-1.0,-7.6,-7.1,0.1,1.3,-5.6,nt,nt
COc1cccc(O)c1CN1CCC(Oc2ccc(C(=O)NCc3ccccn3)cc2)CC1,1.5,0.9,1.4,-2.8,0.2,0.7,nt,nt
CCOC1=C2[C@H](c3ccccc3)N(S(=O)(=O)c3ccccc3)C[C@H]2n2c(=O)n(-c3ccccc3)c(=O)n2C1,-1.7,nt,nt,nt,-0.4,-1.2,nt,nt
CCC(=O)N1c2ccc(C)cc2C2=NNC(=S)NC21O (configuration not stated),0.8,-10.6,47.3*,-0.5,3.1,-4.6,3.3,-12.6
COc1ccc(-c2oc3ncnc(N)c3c2-c2ccccc2)cc1,4.2,-0.3,81.1*,0.2,-1.1,0.4,-2.3,81.4*
O=C1[C@H](Cc2ccccc2)NCC=CC[C@H](c2ccc(Cl)cc2)N1Cc1ccccc1,0.6,nt,nt,nt,1.1,-2.7,nt,nt
Oc1ccc(NC(=S)N=Nc2c(O)[nH]c3ccccc23)cc1,-0.2,3.3,92.0*,-2.5,1.5,0.6,5.5,103.0*
Cc1ccc(S(=O)(=O)CC(=O)Nc2ncc([N+](=O)[O-])s2)cc1,0.3,4.3,4.5,0.5,0.1,18.1,nt,nt
Cc1ccc(S(=O)(=O)NCc2ccc(C(=O)NC3CCC(O)CC3)cc2)cc1C (configuration not stated),0.4,-13.1,0.2,0.7,-3.6,0.3,nt,nt
CCc1ccc2nc(N(CCCN(C)C)C(=O)c3ccc(C(=O)c4ccccc4)cc3)sc2c1,2.5,23.6,73.5*,-7.4,-0.5,26.3,-3.5,107.8*
SMILES,MPTP block,Apaf1 inhib,UBC13 inh,MIN6 prolif,hiPSC survival,Exocytosis inh,Casp3 UBC13 ctr,UBC13 confirm
CSc1sc(-c2nnc(SCC(=O)Nc3ccccc3)n2C)c2c1C=CCC2,11.1,-8.7,53.6*,-4.1,1.1,4.3,-1.2,?
Cc1c(C)n(CCc2ccccc2)c2ncnc(NCCO)c12,-0.4,5.0,-3.6,-0.3,-0.3,11.3,nt,nt
Cn1c(SCC(=O)NCc2ccc3c(c2)OCO3)ncc(C(=O)Nc2ccc(F)cc2)c1=O,-3.7,7.2,50.5*,3.1,-0.3,0.0,85.6*,44.7
NC(c1ccccc1)c1cccs1 (configuration not stated),-0.5,nt,nt,nt,0.8,0.0,nt,nt
CNC(=O)c1cnc(-c2ccccc2)nc1-c1ccccc1,-0.7,-6.2,1.3,-2.2,-0.4,-3.9,nt,nt
COc1ccc(NC(=O)C2CCN(S(=O)(=O)c3cccc4nonc34)CC2)c(OC)c1,-1.0,1.4,-0.6,0.0,-0.5,13.3,nt,nt
Cc1nc2ccccc2c2oc(C(=O)N3CCC(N4CCCCC4)CC3)cc12,0.3,24.9,61.3*,-2.6,1.8,1.4,0.2,43.6
CC(=O)NC1CCCc2c1cnn2-c1ccc(C(C)(C)C)cc1 (configuration not stated),0.2,-15.0,1.5,-0.3,-0.1,-7.9,nt,nt
CC(=O)c1cc(NC(=O)c2ccccc2)c(=O)oc1C,0.4,-1.2,-0.7,3.6,-0.3,-2.6,nt,nt
O=C(CC[C@H]1O[C@@H](n2cnc3c(NC(=O)c4ccccc4)ncnc32)[C@H](O)[C@@H]1O)NCc1cccc2ccccc12,-0.3,nt,nt,nt,0.8,-8.1,nt,nt
O=C(Nc1ccc(F)cc1)C(c1cccc(F)c1)N1CCN(c2cccc(C(F)(F)F)n2)CC1 (configuration not stated),9.7,nt,nt,nt,nt,2.1,nt,nt
CCN(CC)c1ccc(/C=C2\CCC(/C=N/NC(=O)c3ccc(=O)n(C)c3)=C2N2CCOCC2)cc1,3.4,6.4,53.4*,-4.7,1.7,7.3,1.4,-5.5
COc1cc2nc(N(CCCN(C)C)C(=O)c3ccc(S(=O)(=O)N4CCc5ccccc5C4)cc3)sc2cc1OC,29.8,30.0,71.0*,-7.3,-0.4,46.5,-1.3,104.8*
Cc1[nH]c(=S)c(C#N)c(-c2ccccc2)c1C(=O)Nc1ccccc1,15.0,11.7,50.8*,-2.3,0.6,-1.7,3.4,?
CN(C)CCOC(=O)c1ccc2[nH]c3c(c2c1)CSCC3,-0.5,14.6,62.2*,-4.9,0.5,4.6,-2.5,52.7*
Cc1ccccc1NC(=O)c1c(C)[nH]c(=S)c(C#N)c1-c1ccc(Cl)cc1,2.8,-7.8,49.9*,-2.9,-0.6,-1.7,-4.4,?
Cc1nnsc1C(=O)NC1CCCc2c1cnn2-c1ccc(F)cc1F (configuration not stated),6.8,4.0,-2.8,-6.3,0.2,-5.3,nt,nt
